Test results reported in publication PMC3923119 (Osteoporosis International, 2013).
Read-outs that look alike come from different tables or passages of the source.

Experiments:
[1] = tested on: postmenopausal women with osteoporosis; assay: Changes in calcium metabolism; format: in vivo, human
Method in brief: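 Weekly s.c. 56.5 μg test compound for 24 weeks, in osteoporotic women aged 60–79 on calcium/vitamin D/magnesium supplements. Blood was drawn in weeks 0, 4, 12 and 24, with 0 h sampling at 0800 before dosing and further samples over 24 h. Corrected serum Ca and intact PTH (electrochemiluminescence immunoassay) are given as means±SE versus 0 h or week 0, paired t test.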

[2] = tested on: healthy postmenopausal women; conditions: day 7 after single injection of 56.5 μg; cited from earlier work
[3] = daily teriparatide, cited from earlier work
[4] = tested on: postmenopausal women with osteoporosis; assay: Changes in bone turnover markers; format: in vivo, human
Method in brief: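 Women aged 60–79 received 56.5 μg test compound s.c. weekly for 24 weeks. In weeks 0, 4, 12 and 24, dosing followed 0 h sampling at 0800, with serum/urine taken at 0, 2, 4, 6, 8, 12 and 24 h. Osteocalcin was measured by IRMA, P1NP by RIA, urinary NTX by ELISA, plus urinary DPD. Read-outs were mean (±SE) percent change from 0 h or week 0, paired t test.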

[5] = cited from earlier work
[6] = tested on: postmenopausal women with osteoporosis; assay: Adverse events; format: in vivo, human; conditions: 56.5 μg once weekly for 24 weeks
Method in brief: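 Japanese postmenopausal women with osteoporosis, aged 60–79, at four centres. Test compound (PTH peptide) 56.5 μg given s.c. weekly for 24 weeks, with daily calcium 610 mg, vitamin D 400 IU and magnesium 30 mg. Physicians recorded adverse events and classified them by MedDRA 12.0 system organ class.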

[7] = after 24 weeks, 56.5 μg once weekly
[8] = at 4 weeks, 56.5 μg once weekly, mean percent change, significant

CC[C@H](C)[C@H](NC(=O)[C@H](CCC(=O)O)NC(=O)[C@H](CO)NC(=O)[C@@H](NC(=O)[C@@H](N)CO)C(C)C)C(=O)N[C@@H](CCC(N)=O)C(=O)N[C@@H](CC(C)C)C(=O)N[C@@H](CCSC)C(=O)N[C@@H](Cc1cnc[nH]1)C(=O)N[C@@H](CC(N)=O)C(=O)N[C@@H](CC(C)C)C(=O)NCC(=O)N[C@@H](CCCCN)C(=O)N[C@@H](Cc1cnc[nH]1)C(=O)N[C@@H](CC(C)C)C(=O)N[C@@H](CC(N)=O)C(=O)N[C@@H](CO)C(=O)N[C@@H](CCSC)C(=O)N[C@@H](CCC(=O)O)C(=O)N[C@@H](CCCN=C(N)N)C(=O)N[C@H](C(=O)N[C@@H](CCC(=O)O)C(=O)N[C@@H](Cc1c[nH]c2ccccc12)C(=O)N[C@@H](CC(C)C)C(=O)N[C@@H](CCCN=C(N)N)C(=O)N[C@@H](CCCCN)C(=O)N[C@@H](CCCCN)C(=O)N[C@@H](CC(C)C)C(=O)N[C@@H](CCC(N)=O)C(=O)N[C@@H](CC(=O)O)C(=O)N[C@H](C(=O)N[C@@H](Cc1cnc[nH]1)C(=O)N[C@@H](CC(N)=O)C(=O)N[C@@H](Cc1ccccc1)C(=O)O)C(C)C)C(C)C [teriparatide, Human parathyroid hormone (PTH) 1–34]
serum corrected Ca level during the 24 week dosage period ([1]; 0 h values at 4 and 24 weeks versus 0 weeks, 56.5 μg once weekly, paired t test): decreased significantly
intact PTH level during the dosage period of 24 weeks ([1]; 0 h values at 12 and 24 weeks versus 0 weeks, 56.5 μg once weekly, paired t test): decreased significantly
serum intact PTH minimum concentration ([1]; at 2 or 6 h after 56.5 μg injection, range of means over data collection weeks): 25.6 to 28.3 pg/mL
NTX decrease [2]: 10%
P1NP increase [2]: 10%
osteocalcin increase [2]: 5%
bone formation marker increase ([3]; after 1 month): 105%
bone formation marker (serum PINP) increase ([3]; after 6 months): 218%
bone resorption marker (urinary NTX) increase ([3]; after 6 months): 58%
serum P1NP change after 24 weeks [4, 7]: did not increase significantly
serum osteocalcin change after 24 weeks [4, 7]: increased significantly
urinary DPD maximum value, 24 h percent change from 0 h ([4]; at 2 or 4 h after 56.5 μg injection, range of means over data collection weeks): 29.5 to 31.6%
urinary NTX maximum value, 24 h percent change from 0 h ([4]; at 4 or 6 h after 56.5 μg injection, range of means over data collection weeks): 41.2 to 67.4%
urinary DPD decrease from baseline (0 h values) ([4]; at 4 weeks, 56.5 μg once weekly, mean percent change): 17.8%
serum P1NP increase from baseline (0 h values) [4, 8]: 19.9%
serum osteocalcin increase from baseline (0 h values) [4, 8]: 26.8%
urinary NTX decrease from baseline (0 h values) [4, 8]: 14.8%
serum P1NP minimum value, 24 h percent change from 0 h ([4]; at 6 h after 56.5 μg injection, range of means over data collection weeks): −15.1 to −22.3%
relative risk reduction in vertebral fractures ([5]; daily teriparatide): 65%
relative risk of non-vertebral fragility fracture ([5]; once-weekly teriparatide injection, 95 % CI, 0.24–1.84, p = 0.43): 0.67
relative risk reduction in vertebral fractures ([5]; once-weekly teriparatide): 80%
Hypercalcemia [6]: not observed
serious AEs ([6]; 28 subjects): No serious AEs were observed
